Results from ChEMBL document CHEMBL4811225 (J Med Chem, 2021).
Where a SMILES comes first, the peptide text is derived from it. Bridges are numbered along the chain shown (N, C = ends).

What was measured:
[1] = target: Neuronal acetylcholine receptor; alpha3/beta4 (Rattus norvegicus, UniProt P04757+P12392); assay type: cell-based, Oocyte
[2] = target: Neuronal acetylcholine receptor; alpha4/beta2 (Rattus norvegicus, UniProt P09483+P12390); assay type: cell-based, Oocyte
[3] = target: Neuronal acetylcholine receptor subunit alpha-7 (Rattus norvegicus, UniProt Q05941); assay type: cell-based, Oocyte
Sequence of Neuronal acetylcholine receptor subunit alpha-7 (Rattus norvegicus, UniProt Q05941) (Q05941 whole entry): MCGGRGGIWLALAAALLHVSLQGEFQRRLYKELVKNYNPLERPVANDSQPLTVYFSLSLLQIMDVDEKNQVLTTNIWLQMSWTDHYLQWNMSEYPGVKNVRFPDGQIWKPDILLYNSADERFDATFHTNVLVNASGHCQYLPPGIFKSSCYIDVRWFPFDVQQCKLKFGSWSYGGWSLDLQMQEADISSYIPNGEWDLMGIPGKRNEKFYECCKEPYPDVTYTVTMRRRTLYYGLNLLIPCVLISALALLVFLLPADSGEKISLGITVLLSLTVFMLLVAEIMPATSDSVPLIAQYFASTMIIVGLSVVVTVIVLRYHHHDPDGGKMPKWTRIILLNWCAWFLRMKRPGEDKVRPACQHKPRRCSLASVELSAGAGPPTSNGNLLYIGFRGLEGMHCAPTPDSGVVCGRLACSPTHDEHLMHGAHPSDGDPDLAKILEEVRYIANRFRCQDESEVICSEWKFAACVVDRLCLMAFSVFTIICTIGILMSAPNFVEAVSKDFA

[4] = target: Neuronal acetylcholine receptor; alpha3/beta2 (Rattus norvegicus, UniProt P04757+P12390); assay type: cell-based, Oocyte
[5] = target: Nicotinic acetylcholine receptor alpha6/alpha3/beta4 (Rattus norvegicus, UniProt P04757+P12392+P43143); assay type: cell-based, Oocyte
[6] = target: Nicotinic acetylcholine receptor alpha6/alpha3/beta2/beta3 (Rattus norvegicus, UniProt P04757+P12390+P12391+P43143); assay type: cell-based, Oocyte
Sequence of Nicotinic acetylcholine receptor alpha6/alpha3/beta2/beta3 (P04757 whole entry): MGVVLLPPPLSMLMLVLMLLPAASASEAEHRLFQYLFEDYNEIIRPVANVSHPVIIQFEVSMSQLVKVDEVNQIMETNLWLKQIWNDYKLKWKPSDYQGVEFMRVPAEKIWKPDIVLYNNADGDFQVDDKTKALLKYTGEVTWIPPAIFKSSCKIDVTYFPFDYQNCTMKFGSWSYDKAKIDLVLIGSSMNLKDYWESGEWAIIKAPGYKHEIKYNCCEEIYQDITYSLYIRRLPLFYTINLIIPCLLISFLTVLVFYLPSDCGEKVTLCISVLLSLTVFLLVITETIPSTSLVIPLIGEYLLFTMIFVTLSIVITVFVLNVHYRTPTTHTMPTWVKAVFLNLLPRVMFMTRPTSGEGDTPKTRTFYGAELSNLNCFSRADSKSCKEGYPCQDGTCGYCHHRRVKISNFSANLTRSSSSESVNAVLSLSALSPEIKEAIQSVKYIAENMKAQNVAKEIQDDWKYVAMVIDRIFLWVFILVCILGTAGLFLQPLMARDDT
Sequence of Nicotinic acetylcholine receptor alpha6/alpha3/beta2/beta3 (P12390 whole entry): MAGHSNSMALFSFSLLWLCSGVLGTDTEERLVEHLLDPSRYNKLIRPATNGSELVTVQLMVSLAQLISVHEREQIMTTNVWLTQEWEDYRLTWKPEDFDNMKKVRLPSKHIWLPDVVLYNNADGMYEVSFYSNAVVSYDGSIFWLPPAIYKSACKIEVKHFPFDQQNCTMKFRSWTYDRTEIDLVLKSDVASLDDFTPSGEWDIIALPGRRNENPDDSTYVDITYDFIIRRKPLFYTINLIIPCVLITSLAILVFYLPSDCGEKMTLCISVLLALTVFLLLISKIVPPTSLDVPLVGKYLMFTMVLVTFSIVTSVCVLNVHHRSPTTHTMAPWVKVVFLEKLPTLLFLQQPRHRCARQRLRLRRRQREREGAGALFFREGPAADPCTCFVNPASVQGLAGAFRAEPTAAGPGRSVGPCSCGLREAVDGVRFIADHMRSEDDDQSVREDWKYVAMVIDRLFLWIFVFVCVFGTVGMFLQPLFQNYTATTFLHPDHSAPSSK
Sequence of Nicotinic acetylcholine receptor alpha6/alpha3/beta2/beta3 (P12391 whole entry): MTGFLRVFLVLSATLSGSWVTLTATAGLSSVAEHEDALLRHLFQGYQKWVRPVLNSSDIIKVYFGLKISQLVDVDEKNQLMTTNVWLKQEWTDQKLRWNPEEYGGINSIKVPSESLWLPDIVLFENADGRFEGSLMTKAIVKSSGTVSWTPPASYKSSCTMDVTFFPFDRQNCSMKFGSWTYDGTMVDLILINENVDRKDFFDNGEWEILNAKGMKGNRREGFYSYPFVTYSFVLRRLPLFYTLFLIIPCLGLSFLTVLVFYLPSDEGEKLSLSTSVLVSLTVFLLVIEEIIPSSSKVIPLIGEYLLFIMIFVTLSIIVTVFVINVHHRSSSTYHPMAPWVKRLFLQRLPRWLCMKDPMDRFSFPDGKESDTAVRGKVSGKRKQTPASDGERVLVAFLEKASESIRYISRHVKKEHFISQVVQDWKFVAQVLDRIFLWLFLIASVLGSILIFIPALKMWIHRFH
Sequence of Nicotinic acetylcholine receptor alpha6/alpha3/beta2/beta3 (P43143 whole entry): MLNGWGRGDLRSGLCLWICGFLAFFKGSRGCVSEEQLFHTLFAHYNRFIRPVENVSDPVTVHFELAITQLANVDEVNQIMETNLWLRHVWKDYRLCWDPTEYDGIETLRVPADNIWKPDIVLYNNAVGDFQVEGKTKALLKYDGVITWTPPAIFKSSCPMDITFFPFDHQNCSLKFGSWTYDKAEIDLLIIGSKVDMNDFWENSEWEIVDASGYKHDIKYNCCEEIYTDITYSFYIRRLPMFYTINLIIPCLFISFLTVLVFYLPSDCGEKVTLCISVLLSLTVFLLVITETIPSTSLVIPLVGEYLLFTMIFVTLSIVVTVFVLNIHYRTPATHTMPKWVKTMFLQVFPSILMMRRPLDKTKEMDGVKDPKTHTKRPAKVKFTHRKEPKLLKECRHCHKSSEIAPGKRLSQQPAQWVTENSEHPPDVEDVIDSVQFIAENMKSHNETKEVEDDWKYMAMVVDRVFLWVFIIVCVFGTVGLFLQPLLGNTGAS

[7] = target: Neuronal acetylcholine receptor; alpha4/beta4 (Rattus norvegicus, UniProt P09483+P12392); assay type: cell-based, Oocyte
[8] = organism: Rattus norvegicus; assay: Selectivity ratio of IC50 for rat alpha3beta4 nAChR to IC50 for rat alpha6/alpha3beta4 nAChR
In short: (§1)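 Ratio of each subtype's IC50, from TEVC inhibition of ACh-evoked currents in X. laevis oocytes, to the IC50 at the same species' α6/α3β4 nAChR; IC50 values with 95% CI, n = number of oocytes.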

[9] = target: Neuronal acetylcholine receptor; alpha2/beta2 (Homo sapiens, UniProt P17787+Q15822); assay: Inhibition of human alpha2beta2 nAChR expressed in Xenopus laevis oocytes assessed as inhibition of acetylcholine-induced current response by two-electrode voltage-clamp method; assay type: cell-based, Oocyte
In short: (§2)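 Two-electrode voltage clamp of stage IV–V oocytes 1–5 days after equal-ratio cRNA injection; ACh 100 μM (β2-containing subtypes, α9α10), 1 s every 60 s in frog saline. Peptide perfused up to 1 μM, responses normalized to mean of three control responses; above 1 μM, 5 min static bath. IC50 with 95% CI; n = oocytes.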

[10] = target: Neuronal acetylcholine receptor; alpha4/beta4 (Rattus norvegicus) (UniProt P09483+P12392); assay: Inhibition of rat alpha4beta4 nAChR expressed in Xenopus laevis oocytes assessed as inhibition of acetylcholine-induced current response at 10 uM by two-electrode voltage-clamp method relative to control; assay type: cell-based; conditions: Oocyte
In short: (§3)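 Stage IV–V X. laevis oocytes expressing equal-ratio cRNAs of α2β4, α3β4, α4β4 or α7 subunits; TEVC 1–5 days after injection. ACh 300 μM, 1 s at 60 s intervals. 10 μM peptide as 5 min static bath, normalized to ACh response after 5 min bath of control saline; mean ± SD, n = 4.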

[11] = target: Neuronal acetylcholine receptor; alpha3/beta2 (Homo sapiens, UniProt P17787+P32297); assay: Inhibition of human alpha3beta2 nAChR expressed in Xenopus laevis oocytes assessed as inhibition of acetylcholine-induced current response by two-electrode voltage-clamp method; assay type: cell-based, Oocyte
In short: as §2

[12] = Inhibition of human alpha4beta4 nAChR expressed in Xenopus laevis oocytes assessed as inhibition of acetylcholine-induced current response by two-electrode voltage-clamp method; assay type: cell-based; conditions: Oocyte
In short: (§4)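 TEVC on stage IV–V oocytes 1–5 days after equal-ratio cRNA injection (α2β4, α3β4, α4β4, α7). ACh 300 μM, 1 s pulses at 60 s intervals under frog saline perfusion. Peptide perfused to 1 μM, normalized to average of three control responses; higher concentrations by 5 min static bath. IC50 with 95% CI, n oocytes.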

[13] = target: Neuronal acetylcholine receptor; alpha3/beta4 (Homo sapiens, UniProt P30926+P32297); assay: Inhibition of human alpha3beta4 nAChR expressed in Xenopus laevis oocytes assessed as inhibition of acetylcholine-induced current response by two-electrode voltage-clamp method; assay type: cell-based, Oocyte
In short: as §4

[14] = target: Neuronal acetylcholine receptor; alpha2/beta4 (Rattus norvegicus) (UniProt P12389+P12392); assay: Inhibition of rat alpha2beta4 nAChR expressed in Xenopus laevis oocytes assessed as inhibition of acetylcholine-induced current response at 10 uM by two-electrode voltage-clamp method relative to control; assay type: cell-based; conditions: Oocyte
In short: as §3

[15] = target: Neuronal acetylcholine receptor subunit alpha-7 (Homo sapiens, UniProt P36544); assay: Inhibition of human alpha7 nAChR expressed in Xenopus laevis oocytes assessed as inhibition of acetylcholine-induced current response by two-electrode voltage-clamp method; assay type: cell-based, Oocyte
In short: as §4

[16] = organism: Homo sapiens; assay: Selectivity ratio of IC50 for human alpha9alpha10 nAChR to IC50 for human alpha6/alpha3beta4 nAChR
In short: as §1

[17] = organism: Homo sapiens; assay: Selectivity ratio of IC50 for human alpha2beta4 nAChR to IC50 for human alpha6/alpha3beta4 nAChR
In short: as §1

[18] = organism: Rattus norvegicus; assay: Selectivity ratio of IC50 for rat alpha2beta2 nAChR to IC50 for rat alpha6/alpha3beta4 nAChR
In short: as §1

[19] = organism: Rattus norvegicus; assay: Selectivity ratio of IC50 for rat alpha4beta2 nAChR to IC50 for rat alpha6/alpha3beta4 nAChR
In short: as §1

[20] = target: Neuronal acetylcholine receptor; alpha4/beta2 (Homo sapiens, UniProt P17787+P43681); assay: Inhibition of human alpha4beta2 nAChR expressed in Xenopus laevis oocytes assessed as inhibition of acetylcholine-induced current response by two-electrode voltage-clamp method; assay type: cell-based, Oocyte
In short: as §2

[21] = organism: Homo sapiens; assay: Selectivity ratio of IC50 for human alpha6/alpha3beta2beta3 nAChR to IC50 for human alpha6/alpha3beta4 nAChR
In short: as §1

[22] = organism: Rattus norvegicus; assay: Selectivity ratio of IC50 for rat alpha2beta4 nAChR to IC50 for rat alpha6/alpha3beta4 nAChR
In short: as §1

[23] = organism: Homo sapiens; assay: Selectivity ratio of IC50 for human alpha4beta2 nAChR to IC50 for human alpha6/alpha3beta4 nAChR
In short: as §1

[24] = target: Neuronal acetylcholine receptor; alpha3/alpha6/beta2/beta3 (Homo sapiens, UniProt P17787+P32297+Q05901+Q15825); assay: Inhibition of human alpha6/alpha3beta2beta3 nAChR expressed in Xenopus laevis oocytes assessed as inhibition of acetylcholine-induced current response by two-electrode voltage-clamp method; assay type: cell-based, Oocyte
In short: as §2

[25] = test system: Oocyte; assay: Inhibition of human alpha4beta4 nAChR expressed in Xenopus laevis oocytes assessed as inhibition of acetylcholine-induced current response at 10 uM by two-electrode voltage-clamp method relative to control; assay type: cell-based
In short: as §3

[26] = target: Neuronal acetylcholine receptor; alpha9/alpha10 (Homo sapiens, UniProt Q9GZZ6+Q9UGM1); assay: Inhibition of human alpha9alpha10 nAChR expressed in Xenopus laevis oocytes assessed as inhibition of acetylcholine-induced current response by two-electrode voltage-clamp method; assay type: cell-based, Oocyte
In short: as §2

[27] = organism: Homo sapiens; assay: Selectivity ratio of IC50 for human alpha2beta2 nAChR to IC50 for human alpha6/alpha3beta4 nAChR
In short: as §1

[28] = target: Neuronal acetylcholine receptor; alpha2/beta4 (Rattus norvegicus, UniProt P12389+P12392); assay: Inhibition of rat alpha2beta4 nAChR expressed in Xenopus laevis oocytes assessed as inhibition of acetylcholine-induced current response by two-electrode voltage-clamp method; assay type: cell-based, Oocyte
In short: as §4

[29] = organism: Homo sapiens; assay: Selectivity ratio of IC50 for human alpha4beta4 nAChR to IC50 for human alpha6/alpha3beta4 nAChR
In short: as §1

[30] = target: Nicotinic acetylcholine receptor alpha9/alpha10 (Rattus norvegicus, UniProt P43144+Q9JLB5); assay: Inhibition of rat alpha9alpha10 nAChR expressed in Xenopus laevis oocytes assessed as inhibition of acetylcholine-induced current response by two-electrode voltage-clamp method; assay type: cell-based, Oocyte
In short: as §2

[31] = target: Neuronal acetylcholine receptor; alpha2/beta2 (Rattus norvegicus, UniProt P12389+P12390); assay: Inhibition of rat alpha2beta2 nAChR expressed in Xenopus laevis oocytes assessed as inhibition of acetylcholine-induced current response by two-electrode voltage-clamp method; assay type: cell-based, Oocyte
In short: as §2

[32] = organism: Rattus norvegicus; assay: Selectivity ratio of IC50 for rat alpha4beta4 nAChR to IC50 for rat alpha6/alpha3beta4 nAChR
In short: as §1

Sequence of Neuronal acetylcholine receptor; alpha4/beta2 (Rattus norvegicus, UniProt P09483+P12390) (P09483 whole entry): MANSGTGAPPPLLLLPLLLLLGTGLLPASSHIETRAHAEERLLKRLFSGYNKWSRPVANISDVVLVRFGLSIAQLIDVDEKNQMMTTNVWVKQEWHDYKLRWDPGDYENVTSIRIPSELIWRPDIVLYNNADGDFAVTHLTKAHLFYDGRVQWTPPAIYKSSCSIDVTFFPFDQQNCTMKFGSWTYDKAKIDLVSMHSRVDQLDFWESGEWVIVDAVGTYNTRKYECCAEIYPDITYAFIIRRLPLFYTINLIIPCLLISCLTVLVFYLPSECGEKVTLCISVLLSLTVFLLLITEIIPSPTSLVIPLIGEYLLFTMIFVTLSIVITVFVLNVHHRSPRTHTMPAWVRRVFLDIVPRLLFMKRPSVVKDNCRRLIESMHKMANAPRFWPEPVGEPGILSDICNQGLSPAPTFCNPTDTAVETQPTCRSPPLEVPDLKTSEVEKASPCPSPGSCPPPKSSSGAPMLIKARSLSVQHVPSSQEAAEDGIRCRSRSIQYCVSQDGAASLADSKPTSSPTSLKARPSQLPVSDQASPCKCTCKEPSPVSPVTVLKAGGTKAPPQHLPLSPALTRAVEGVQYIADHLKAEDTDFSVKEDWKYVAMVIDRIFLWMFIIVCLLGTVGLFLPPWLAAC
Sequence of Neuronal acetylcholine receptor; alpha4/beta2 (Rattus norvegicus, UniProt P09483+P12390) (P12390 whole entry): as the sequence (P12390 whole entry) above
Sequence of Neuronal acetylcholine receptor; alpha3/beta4 (Rattus norvegicus, UniProt P04757+P12392) (P04757 whole entry): as the sequence (P04757 whole entry) above
Sequence of Neuronal acetylcholine receptor; alpha3/beta4 (Rattus norvegicus, UniProt P04757+P12392) (P12392 whole entry): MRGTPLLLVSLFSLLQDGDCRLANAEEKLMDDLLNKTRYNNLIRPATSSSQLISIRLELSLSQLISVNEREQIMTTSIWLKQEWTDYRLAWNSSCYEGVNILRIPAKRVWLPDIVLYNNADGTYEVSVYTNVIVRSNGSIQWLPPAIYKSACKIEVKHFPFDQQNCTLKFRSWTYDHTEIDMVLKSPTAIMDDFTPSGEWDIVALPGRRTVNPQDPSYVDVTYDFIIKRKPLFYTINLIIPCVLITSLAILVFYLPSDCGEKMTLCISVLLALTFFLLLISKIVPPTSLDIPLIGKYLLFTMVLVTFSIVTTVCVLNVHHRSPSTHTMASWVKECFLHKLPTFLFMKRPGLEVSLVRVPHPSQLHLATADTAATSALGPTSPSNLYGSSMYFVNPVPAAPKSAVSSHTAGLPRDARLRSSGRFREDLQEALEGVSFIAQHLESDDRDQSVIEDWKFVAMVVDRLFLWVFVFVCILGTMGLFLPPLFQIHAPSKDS

## CC(C)C[C@@H]1NC(=O)[C@H](C)NC(=O)[C@@H]2CCCN2C(=O)[C@H](CCC(=O)O)NC(=O)[C@H](CCCNC(=N)N)NC(=O)[C@H](C)NC(=O)[C@H](Cc2cnc[nH]2)NC(=O)[C@@H]2CSSC[C@H](NC(=O)CN)C(=O)N[C@@H](CSSC[C@@H](C(N)=O)NC1=O)C(=O)N[C@@H](CO)C(=O)N[C@@H](Cc1cnc[nH]1)C(=O)N1CCC[C@H]1C(=O)N[C@@H](Cc1cnc[nH]1)C(=O)N2 (H-GCCSHPHCHAREPALC-NH2; disulfide 2-8, 3-16)
[1]
  IC50: > 10 µM
[2]
  IC50: > 10 µM
[3]
  IC50: > 10 µM
[4]
  IC50: > 10 µM
[5]
  IC50: 0.0438 µM
[6]
  IC50: 0.0438 µM
[7]
  IC50: > 10 µM

## CC(C)C[C@@H]1NC(=O)[C@H](C)NC(=O)[C@H](CCCNC(=N)N)NC(=O)[C@H](Cc2cnc[nH]2)NC(=O)[C@H](CCCNC(=N)N)NC(=O)[C@H](C)NC(=O)[C@H](CCCNC(=N)N)NC(=O)[C@@H]2CSSC[C@H](NC(=O)CN)C(=O)N[C@@H](CSSC[C@@H](C(N)=O)NC1=O)C(=O)N[C@@H](CO)C(=O)N[C@@H](Cc1cnc[nH]1)C(=O)N1CCC[C@H]1C(=O)N[C@@H](C(C)C)C(=O)N2 (H-GCCSHPVCRARHRALC-NH2; disulfide 2-8, 3-16)
[8]
  Ratio IC50: > 3180
[9]
  IC50: > 10 µM
[1]
  IC50: > 10 µM
[10]
  inhibition: 82%
[11]
  IC50: 12.2 µM
[12]
  IC50: > 10 µM
[13]
  IC50: 9.06 µM
[14]
  inhibition: 85%
[15]
  IC50: 5.56 µM
[16]
  Ratio IC50: 104
[2]
  IC50: > 10 µM
[17]
  Ratio IC50: > 1800
[18]
  Ratio IC50: > 3180
[19]
  Ratio IC50: > 3180
[20]
  IC50: > 10 µM
[21]
  Ratio IC50: 1
[3]
  IC50: 3.94 µM
[22]
  Ratio IC50: > 3180
[4]
  IC50: 9.51 µM
[23]
  Ratio IC50: > 1800
[5]
  IC50: > 10 µM
[24]
  IC50: 0.00555 µM
[25]
  inhibition: 92%
[6]
  IC50: 0.00314 µM
[26]
  IC50: 0.576 µM
[27]
  Ratio IC50: > 1800
[28]
  IC50: > 10 µM
[29]
  Ratio IC50: > 1800
[30]
  IC50: 0.667 µM
[31]
  IC50: > 10 µM
[32]
  Ratio IC50: > 3180
